This passage reports IC50, LD50 and selectivity ratio results from ChEMBL document CHEMBL4393692, “Thiazolidinone/thiazole based hybrids - New class of antitrypanosomal agents” (Eur J Med Chem, 2019).

The subject of data set [1] is Trypanosoma brucei gambiense. The experiment in a line: Antitrypanosomal activity against bloodstream form of Trypanosoma brucei gambiense Feo reduction in parasite growth after 72 hrs by resazurin dye based fluorescence assay. The class given is functional, organism-based. Summed up: (§1)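 Bloodstream parasites cultured in HMI9 with 10% FCS at 37°C under 5% CO2. Log-phase cells harvested at 3000xg, plated at 10^5 cells/ml with dilutions from 10 down to 0.625 µg/ml (DMSO stocks) for 72 h. Resazurin added at 45 µM final, fluorescence read after a further 4 h. Inhibition vs DMSO control. IC50 from dose-response curve, mean ± SD of three independent experiments.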
Background: Alamar Blue is a resazurin reagent that responds to reducing activity.

Data set [2] relates to Trypanosoma brucei brucei. Briefly: Antitrypanosomal activity against bloodstream form of Trypanosoma brucei brucei 90-13 reduction in parasite growth after 72 hrs by resazurin dye based fluorescence assay. The class given is functional, organism-based. To be noted: 90-13, 72 h. In short, it runs like this: as §1
Data set [3] can be described thus: Cytotoxicity against human AB943 cells assessed as reduction in cell viability after 5 days resazurin dye based fluorescence assay. To be noted: 120 h. Summed up: (§2)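 Human primary fibroblasts grown in RPMI with 25 mM HEPES pH 7.3 and 10% FCS, 37°C, 5% CO2. After trypsinisation, seeded at 5000 cells/well and incubated 24 h. Then washed and exposed to two-fold drug dilutions, final DMSO below 1%, for 5 days. Resazurin added, fluorescence read (ex 530/em 590 nm) after 4 h. Growth inhibition vs DMSO control. SI = IC50 fibroblast / IC50 T. b. gambiense.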

Data set [4] in a line: Acute toxicity in ip dosed mouse by Litchfield-Wilcoxon method. To be noted: in vivo. Type of data set: organism-based. Summed up: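 White male mice of 23-25 g; compounds dissolved in 0.9% NaCl saline with 1-2 drops Tween-80, stock prepared immediately before use. Single intraperitoneal injection at increasing doses within 100–1000 mg/kg, 4 or 5 dose levels with 6 animals per dose. LD50 derived by the Litchfield-Wilcoxon method.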

The nature of data set [5]: Selectivity index, ratio of IC50 for human AB943 cells to IC50 of bloodstream form of Trypanosoma brucei gambiense Feo. The conditions noted are these: read-out: Ratio IC50. Type of data set: toxicity. In short, it runs like this:
as §2

For `CCC1S/C(=N\N=C\c2c(-c3ccccc3)[nH]c3ccccc23)NC1=O` (stereo not drawn), the IC50 in data set [1] amounted to 0.11 µM; in data set [2] it was 0.03 µM; in data set [3], 24.8 µM. The compound also had a median lethal dose (LD50) in data set [4] of 220 mg/kg. The selectivity ratio in data set [5] is 220.

For `CC1S/C(=N\N=C\c2c(-c3ccccc3)[nH]c3ccccc23)NC1=O` (stereo not drawn), the figures for the half-inhibitory concentration (IC50) in data set [1] and in data set [3] were 0.21 µM and 28.1 µM, respectively. In data set [4], this compound showed a median lethal dose (LD50) of 220 mg/kg. Also, the selectivity ratio in data set [5] amounted to 130.

The compound `O=C1CS/C(=N\N=C\c2c(-c3ccc(Cl)cc3)[nH]c3ccccc23)N1` registered an IC50 in data set [1] of 3.93 µM. Also, in data set [4], the LD50 amounted to 270 mg/kg.

With `O=C(O)CC1S/C(=N\N=C\c2c(-c3ccccc3)[nH]c3ccccc23)NC1=O` (stereo not drawn), in data set [4], the LD50 was 240 mg/kg.

Compound `O=C(O)CC1S/C(=N\N=C\c2c(-c3ccc(Cl)cc3)[nH]c3ccccc23)NC1=O` (stereo not drawn) gave an LD50 in data set [4] of 290 mg/kg.

Regarding `CC(=O)OCCC1S/C(=N\N=C\c2c(-c3ccccc3)[nH]c3ccccc23)NC1=O` (stereo not drawn), the half-maximal inhibitory concentration (IC50) in data set [1] worked out at 0.23 µM; in data set [2] it was 0.06 µM; in data set [3], 20.9 µM. Further, the median lethal dose (LD50) in data set [4] amounted to 200 mg/kg. In data set [5], the selectivity ratio amounted to 95.

Consider `N=C(N)c1ccc(OCCCCCOc2ccc(C(=N)N)cc2)cc1` [PENTAMIDINE], for which the IC50 came to 0.0015 µM in data set [1], 0.0014 µM in data set [2] and 23.2 µM in data set [3].

Regarding `CC1S/C(=N\N=C\c2c(-c3ccc(Cl)cc3)[nH]c3ccccc23)NC1=O` (stereo not drawn), the 50% inhibitory concentration (IC50) is 2.22 µM in data set [1] and 5.22 µM in data set [3]. The LD50 in data set [4] was determined as 310 mg/kg. Besides, the selectivity ratio in data set [5] came out at 2.

On to `CC1CS(=O)(=O)CCN1/N=C/c1ccc([N+](=O)[O-])o1` (stereo not drawn) [NIFURTIMOX], for which the 50% inhibitory concentration (IC50) in data set [1] was 4.64 µM; in data set [2], 2.39 µM; in data set [3] it was 65.1 µM. The selectivity ratio in data set [5] worked out at 14.

Take `CCC1S/C(=N\N=C\c2c(-c3ccc(Cl)cc3)[nH]c3ccccc23)N(c2ccc(O)cc2)C1=O` (stereo not drawn): the IC50 is 0.86 µM in data set [1] and 85.9 µM in data set [3]. The compound further returned a 50% lethal dose (LD50) in data set [4] of 330 mg/kg. Besides, the selectivity ratio in data set [5] was 100.

For orientation: IC50 means the midpoint of a concentration-inhibition curve. Usually LD50 stands for the dose expected to kill half of the subjects tested.
